Experimental findings from ChEMBL document CHEMBL5236545, “Discovery of Potent and Brain-Penetrant Tau Tubulin Kinase 1 (TTBK1) Inhibitors that Lower Tau Phosphorylation In Vivo” (J Med Chem, 2021) are described below.

Molecules are shown by their SMILES. Values after ≈ are worked out from the molar mass of the structure shown. Some results are limits rather than exact numbers.

Series [1] in a line: Intrinsic clearance in human liver microsomes at 1 uM incubated upto 40 mins. Type of series: ADME, Microsome. The conditions noted are these: read-out: CLH.
A short description of series [2]: Intrinsic clearance in rat liver microsomes at 1 uM incubated upto 40 mins. It is filed as ADME, Microsome. The note with it: read-out: CLH. In general terms: Liver microsomes are a subcellular fraction often used to study metabolism.
Series [3] is described as follows: Stability of the compound at pH 7.4 by UHPLC-MS/MS analysis. It is filed as physicochemical. The note with it: buffer.
Series [4] can be described thus: Dissociation constant, pKa of compound. It is filed as physicochemical.
Series [5] can be described thus: Solubility of compound. Type of series: physicochemical.
Series [6] in a line: Unbound brain-to-plasma concentration ratio in rat at 1 mg/kg,iv administered for 4 hrs. Type of series: ADME, organism-based. The note with it: brain and plasma (unbound), read-out: K(p,uu,brain).
A short description of series [7]: Clearance in rat at 1 mg/kg,iv administered for 4 hrs. The note with it: in vivo. Type of series: ADME, organism-based.
Series [8] is described as follows: Volume of distribution at steady state in rat at 1 mg/kg,iv administered for 4 hrs. It is filed as ADME, organism-based. The note with it: in vivo, read-out: Vdss.
A short description of series [9]: Half life in rat at 1 mg/kg,iv administered for 4 hrs. Type of series: ADME, organism-based. The note with it: in vivo.
Series [10] in a line: Clearance in mouse at 1 mg/kg,iv administered for 4 hrs. Type of series: ADME, organism-based. The conditions noted are these: in vivo.
Series [11] can be described thus: Volume of distribution at steady state in mouse at 1 mg/kg,iv administered for 4 hrs. Type of series: ADME, organism-based. The conditions noted are these: in vivo, read-out: Vdss.
The nature of series [12]: Half life in mouse at 1 mg/kg,iv administered for 4 hrs. It is filed as ADME, organism-based. The note with it: in vivo.
Series [13] can be described thus: Drug concentration in rat brain at 80 mg/kg,ip administered for 24 hr by LC-MS/MS analysis. Type of series: ADME, organism-based. The conditions noted are these: in vivo. The gist of the method: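 Post-natal day 10 rats given 80 mg/kg I.P.; groups sacrificed 0.5−24 h after dosing. Cortical samples from each hemisphere taken for brain drug concentration and tau phosphorylation.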

As to `CC(C)(O)C#Cc1cc2c(cn1)c(C1CC1)cn2-c1ccnc(N)n1`, the results for the CLint scaled at 1 µM in series [1] and in series [2] were 10 mL/min/kg and 374 mL/min/kg, respectively.

Take `CN1CCC[C@@H](c2cn(-c3ccnc(N)n3)c3cc(C#CC(C)(C)O)ncc23)C1`: the CLint scaled at 1 µM in series [1] is < 5 mL/min/kg; in series [2], < 11 mL/min/kg. Further, the Stability in series [3] was determined as 99.3%.

As usually defined, the pKa is the pH at which an ionisable group is half protonated. As for `CC(C)(O)C#Cc1cc2c(cn1)CCN2c1ccnc(N)n1`, the CLint scaled at 1 µM in series [1] is < 5 mL/min/kg; in series [2] it was 24 mL/min/kg. The same compound yielded a pKa in series [4] of 7.4. Besides, in series [3], the Stability is recorded as 82.7%.

As usually defined, the solubility is the concentration that dissolves in the medium under given conditions. The low end stands for little dissolved substance, the high end for much dissolved substance. What is called clearance is a measure of how efficiently the substance is removed, as volume per time. A high value points to a high capacity for elimination. A word on the half-life: it is the time in which the quantity being followed falls by half. A high value points to slow decline. Regarding `CC[C@](C)(O)C#Cc1cc2c(cn1)cnn2-c1ccnc(N)n1`, the CLint scaled at 1 µM in [1] is < 5 mL/min/kg; in series [2], 36 mL/min/kg. Moreover, in [3], the Stability is on record as 99.9%. The concentration in solution in series [5] (solubility) was 46 µg/mL (≈ 149 µM). Besides, in series [6], the Kp uu at 4 h came to 0.08. Besides, the clearance in [7] amounted to 17 mL/min/kg. Besides, the Vd in [8] came out at 2.48 L/kg. Further, the half-life in series [9] was 4.3 h.

For the compound `CC(C)(O)C#Cc1cc2c(ccn2-c2ccnc(N)n2)cc1F`, the CLint scaled at 1 µM in series [1] was determined as 21 mL/min/kg; in [2], 69 mL/min/kg. In addition, the Stability in [3] worked out at 100%.

As to `CC(C)(O)C#Cc1cc2c(cn1)cnn2-c1ccnc(N)n1`, the CLint scaled at 1 µM in series [1] was < 5 mL/min/kg; in [2], 27 mL/min/kg. Also, the pKa in [4] amounted to 4.9.

Consider `CC(C)(O)C#Cc1cc2c(cn1)c(C1CCOCC1)cn2-c1ccnc(N)n1`, for which the CLint scaled at 1 µM in series [1] is 6 mL/min/kg; in series [2] it was 38 mL/min/kg.

Turning to `CC[C@](C)(O)C#Cc1cc2c(ccn2-c2cc(OC)nc(N)n2)cn1`, the CLint scaled at 1 µM in series [1] was found to be 16 mL/min/kg; in series [2], 219 mL/min/kg. For the same compound, the concentration in solution in series [5] (solubility) was 45 µg/mL (≈ 133 µM). The Kp uu at 4 h in series [6] turned out to be 0.32. The values for the clearance in [7] and in series [10] were 62 mL/min/kg and 67 mL/min/kg, respectively. For the same compound, the Vd was 4.87 L/kg in series [8] and 0.474 L/kg in series [11]. Further, the half-life in series [9] was 3.6 h; in [12], 6 min. The Drug uptake result in [13] is listed as “Not Active”.

As for `COc1cc2ccn(-c3ccnc(N)n3)c2cc1C#CC(C)(C)O`, the CLint scaled at 1 µM in series [1] is 31 mL/min/kg; in series [2], 56 mL/min/kg.

Take `CC(C)(O)C#Cc1cc2c(ccn2-c2ccnc(N)n2)cn1`: the CLint scaled at 1 µM in series [1] is 19 mL/min/kg; in series [2] it was 42 mL/min/kg. This compound also came in with a pKa in [4] of 5.7.

As to `CC[C@](C)(O)C#Cc1cc2c(ccn2-c2ccnc(N)n2)cn1`, the CLint scaled at 1 µM in series [1] came out at 11 mL/min/kg; in [2], 155 mL/min/kg. Moreover, the Stability in series [3] came to 99.7%. In addition, the solubility in [5] was determined as 44 µg/mL (≈ 143 µM). In series [6], the Kp uu at 4 h amounted to 0.1. This compound also returned a clearance in series [7] of 64 mL/min/kg. Moreover, in series [8], the Vd was found to be 2.17 L/kg. Also, the half-life in [9] is 3.6 h.

`COc1nc(C#CC(C)(C)O)cc2c1ccn2-c1ccnc(N)n1`: the CLint scaled at 1 µM was determined as 10 mL/min/kg in series [1] and 62 mL/min/kg in series [2].

Take `Cn1nc(-c2ccnc(N)n2)c2cc(C#CC(C)(C)O)ccc21`: the Stability in series [3] was found to be 100%.

On to `CC(C)(O)C#Cc1cc2c(ccn2-c2ccnc(N)n2)c(N2CCOCC2)n1`, for which the CLint scaled at 1 µM in series [1] was < 5 mL/min/kg; in series [2], 42 mL/min/kg.
